Screening data deposited in PubChem by The Scripps Research Institute Molecular Screening Center.
Compounds with a hit are over-represented: about 1.6% of the library has one in this group of screens.
TDP2 inh = human TDP2 enzyme inhibitors, primary screen, biochemical, epi absorbance, recombinant enzyme | T5PNP hydrolysis, p-nitrophenol absorbance 415 nm | inhibition, % at 12.8 µM | 370,000 tested, 0.34% active;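 active = inhibition above the mean of all tested compounds plus 3 SD, set per campaign, cut at about 25% in these data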;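 also: 0% = DMSO with enzyme and 100% = buffer with substrate but no TDP2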
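Test system: human TDP2 enzyme; Input: 120 nM TDP2 per well; Buffer or medium: Mg2+-containing Tris-HCl buffer, pH 7.5; Reagent: 5 mM T5PNP; Dosing: 12.8 µM single point, 1% DMSO; Incubation: reaction 2 h, 37 °C; Detection: p-Nitrophenol epi absorbance; Read-out: % inhibition relative to enzyme-containing and enzyme-free wells; Replicates: single well per compound.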
LEDGF integ inh = blockers of LEDGF/p75-dependent integrase strand transfer – biochemical, TR-FRET, high throughput, primary screen; HIV-1 integrase (with human LEDGF/p75); TR-FRET IN-LEDGF/p75 DNA integration, Eu/Cy5; inhibition, % at 3.7 µM; 370,000 tested, 0.64% active; AID 743269, 2014;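 active = inhibition above the screen-wide mean plus 3 SD, cut at about 13% in these data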;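 also: signal is the Cy5 over europium emission ratio at 671 and 618 nm; 0% = plate median of compound wells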
UHRF1 MBD2 ctr = UHRF1 methylated DNA binding inhibitors, primary screen, counter-screen for MBD2 inhibitor project, biochemical, TR-FRET, human UHRF1, single concentration. E3 ubiquitin-protein ligase UHRF1 (Homo sapiens), Q96T88. UHRF1 binding to methylated oligo. inhibition, % at 4.4 µM. 370,000 tested, 0.75% active. AID 687016, 2013;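 also: UHRF1 SRA domain binding a hemimethylated CpG hairpin DNA probe; 0% = median of test compound wells and 100% = reference inhibitor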
MBD2 DNA inh = inhibitors of MBD2 binding to methylated DNA, primary screen, biochemical, TR-FRET, DNA-binding domain, human; Methyl-CpG-binding domain protein 2 (Homo sapiens), Q9UBB5; MBD2 binding to methylated oligonucleotide; inhibition, % at 4.4 µM; 370,000 tested, 0.31% active; AID 686964, 2013; in the data active = inhibition above about 13%
Target sequence (Q9UBB5 whole entry, looked up, the tested form may be a part): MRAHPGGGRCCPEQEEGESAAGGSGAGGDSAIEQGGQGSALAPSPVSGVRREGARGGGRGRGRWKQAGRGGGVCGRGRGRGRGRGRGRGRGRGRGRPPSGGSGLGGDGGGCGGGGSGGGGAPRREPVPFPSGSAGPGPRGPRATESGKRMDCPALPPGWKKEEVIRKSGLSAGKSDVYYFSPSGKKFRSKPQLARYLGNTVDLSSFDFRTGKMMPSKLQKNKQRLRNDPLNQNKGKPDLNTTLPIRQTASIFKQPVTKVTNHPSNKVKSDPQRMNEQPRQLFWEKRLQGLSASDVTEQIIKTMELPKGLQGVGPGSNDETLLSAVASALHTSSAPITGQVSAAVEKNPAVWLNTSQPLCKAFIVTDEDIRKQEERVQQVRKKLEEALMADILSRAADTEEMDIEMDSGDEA
UHRF1 DNA bind = UHRF1 methylated DNA binding inhibitors, counter-screen for MBD2 inhibitor project, biochemical, TR-FRET, human UHRF1 | shares compounds with MBD2 DNA inh | UHRF1 binding to methylated oligonucleotide | inhibition, % at 4.4 µM | 1,000 tested, 25% active | AID 720530, 2013;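 also: UHRF1 SRA domain binding a labeled hemimethylated CpG hairpin DNA; 0% = vehicle only and 100% = reference inhibitor with vehicle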
MBD2 confirm = inhibitors of MBD2 binding to methylated DNA, confirmation, biochemical, TR-FRET, DNA-binding domain, human. 1,000 tested, 26% active. inhibition, % at 4.4 µM. shares compounds with MBD2 DNA inh. TR-FRET MBD2-DBD binding to methylated oligonucleotide. AID 720531, 2013; in the data active = inhibition above about 14%
* = called active by the depositor; · = no result given. Rule as the data show it, unless noted: active = inhibition above about 21%; inactive = the rest.

SMILES | TDP2 inh | LEDGF integ inh | UHRF1 MBD2 ctr | MBD2 DNA inh | UHRF1 DNA bind | MBD2 confirm
CC(=O)c1ccc(NC(=O)CN2CCN(CC(=O)Nc3ccc(C(C)=O)cc3)CC2)cc1 | 9 | -3 | -1 | -1 | · | ·
O=C(C1CCCN(c2ncccn2)C1)N1CCc2ccccc21 (stereo not given) | -6 | -1 | -1 | -2 | · | ·
Nc1ccc(-c2nc3ccc(N)cc3[nH]2)cc1 | 7 | -6 | -7 | 0 | · | ·
CNc1c2cccc(C)c2nc2c(C(=O)NCCN(C)C)cccc12 | -2 | 8 | 61* | 91* | 55* | 103*
CN(C)S(=O)(=O)c1cccc(NC(=O)COC(=O)/C=C/c2ccc(Br)o2)c1 | -5 | 0 | 0 | 1 | · | ·
CCOC(=O)C1=C(C)N(C[C@@H]2CC[C@@H](Cc3ccc4cc(OC)ccc4c3)O2)C(=O)NC1c1ccccc1 (stereo not given in full) | 4 | 0 | 0 | -2 | · | ·
FC(F)(F)c1ccccc1Cc1c(-c2ccco2)nc2c3ccccc3ccn12 | -6 | 1 | 21 | 13* | 14 | 8
CCOC(=O)[C@@H]1CSCCS(=O)(=O)N1C(=O)[C@H](CC(C)C)NC(=O)OC(C)(C)C | -3 | -2 | -2 | 7 | · | ·
N#CC1=C(N)Oc2n[nH]c(-c3ccccc3)c2C1c1cccnc1 (stereo not given) | -3 | -2 | -7 | -3 | · | ·
Cc1cc(C(=O)CN2C(=O)NC3(CCCc4sccc43)C2=O)c(C)n1-c1ccc(Cl)cc1 (stereo not given) | 2 | 1 | 2 | -2 | · | ·
CCCCNC(=O)Cn1c(-c2ccc(OC)cc2)noc1=O | 2 | -4 | 13 | 14* | -1 | 2
COc1cccc(N(C(=O)c2cnccn2)C(C(=O)NC2CCCCC2)c2ccc(Cl)cc2)c1 (stereo not given) | -3 | 0 | 2 | 4 | · | ·
CC(=O)C1=C(O)C(=O)N(c2ccc(C(=O)O)cc2)C1c1ccccc1 (stereo not given) | 5 | -2 | 0 | -4 | · | ·
O=C(NCCCN1CCCC1=O)Nc1ccc(Cl)cc1 | -4 | 2 | 1 | 14* | 5 | 3
CC(=O)N1CCc2cc(S(=O)(=O)NCCC(=O)N3CCN(c4ccccn4)CC3)ccc21 | -11 | 2 | 5 | 2 | · | ·
O=C(Nc1ccc(N2CCOCC2)cc1)c1ccc2nc(-c3ccco3)c(-c3ccco3)nc2c1 | -4 | -2 | -3 | 2 | · | ·
Cc1ccccc1NC(=O)c1ccc2nccnc2c1 | 4 | 2 | 1 | 16* | 6 | -1
O=S1(=O)CC(N2CCCC2)CN1 (stereo not given) | 8 | 3 | 15 | 15* | 10 | 3
CC(C)[C@H](NS(=O)(=O)c1ccc2c(c1)OCCO2)C(=O)OCC(=O)Nc1ccccc1 | 3 | 9 | 28* | 19* | 9 | 1
O=C(CNC(=O)/C=C/c1ccco1)N=Nc1c(O)[nH]c2ccccc12 | 4 | 34* | 53* | 30* | 65* | 51*
O=C(COC(=O)CCC(=O)c1cccs1)NC1CCCCC1 | 2 | 0 | 0 | 4 | · | ·
Cc1onc(-c2c(Cl)cccc2Cl)c1C(=O)NCCc1ccc(S(N)(=O)=O)cc1 | -5 | 3 | 32* | 14* | 1 | 5
Cc1cccc(NC(=O)C2CCCN(c3cnccn3)C2)c1 (stereo not given) | 5 | 1 | -2 | -1 | · | ·
CCN(C)C1CN(Cc2cn(CCCOC)nn2)S(=O)(=O)C1 (stereo not given) | 3 | 0 | 7 | 0 | · | ·
CCCOCc1ccc(O)c2ncccc12 | 7 | -2 | -1 | 19* | 0 | 2
SMILES | TDP2 inh | LEDGF integ inh | UHRF1 MBD2 ctr | MBD2 DNA inh | UHRF1 DNA bind | MBD2 confirm
COc1ccccc1S(=O)(=O)N(C)C[C@H]1Oc2cc(C#CCC3CCCC3)ccc2S(=O)(=O)N([C@H](C)CO)C[C@H]1C | 1 | 5 | 22* | 14* | 10 | 9
C=C(C)C(=O)Nc1cccc(C2=NOC3(C2)C[C@H](C(N)=O)N(C(=O)COc2ccc(Cl)cc2)C3)c1 (stereo not given in full) | -1 | 16* | 69* | 51* | 88* | 69*
CCSc1nnc(NC(=O)c2cccc(S(=O)(=O)N(C)c3ccc(C)cc3)c2)s1 | -1 | 1 | -1 | -3 | · | ·
CC12CCC(C(=O)N(CCCCN3CCN(c4ccccn4)CC3)C1=O)C2(C)C (stereo not given) | 15 | 1 | 3 | -6 | · | ·
COc1ccc(CNC(=O)c2ccc(-n3ccnc3)c3ccoc23)cc1OC | -5 | 1 | 23* | 14* | 12 | 13
Cc1ccc(-c2nc3ccc(Br)cn3c2Cc2ccccc2)cc1 | 8 | -1 | 19 | 4 | · | ·
